LMPTP block – LMPTP phosphatase inhibitors, primary screen, biochemical, fluorescence intensity, uHTS | recombinant LMPTP-A, OMFP fluorogenic substrate | inhibition, % at 20 µM | AID 651560, 2012 | 0.22% of 360,000 active;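 active means compounds that cut the enzyme signal by at least half of the control window in the single-dose screen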
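Test system – LMPTP-A enzyme · Amount – LMPTP-A at 0.625 nM final in the reaction · Buffer or medium – Bis-Tris pH 6.0, DTT, detergent · Reagent – OMFP 400 µM · Doses – single 20 µM dose · Schedule – reaction 50 min, room temperature, dark · Detection – fluorescence intensity of OMFP turnover product · Evaluation – percent inhibition versus substrate-only and uninhibited controls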
DNMT1 inh – human DNMT1 methyltransferase inhibitors, primary screen, biochemical, molecular beacon, fluorescence, HinP1I cleavage, uHTS; DNA (cytosine-5)-methyltransferase 1 (Homo sapiens), P26358; inhibition (reported as % activation of signal), % at 10 µM; 0.83% of 360,000 active; in the data active means inhibition above about 50%
GRK2 aptamer HTS – compounds blocking aptamer binding on GRK2 – biochemical, human GRK2, bead flow cytometry, HTS, primary screen; Beta-adrenergic receptor kinase 1 (Homo sapiens), P25098; FAM-aptamer displacement from GRK2; inhibition of aptamer binding, % at 10 µM; 0.59% of 330,000 active;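 active means inhibition of aptamer binding above 40%, roughly 3 SD of noise, on plates passing a quality check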;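 further: median bead fluorescence of bound FAM aptamer so fluorescent compounds give negative values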
STEP inh – STEP phosphatase inhibitors, primary screen, biochemical, fluorescence intensity, uHTS; inhibition, % at 20 µM; Tyrosine-protein phosphatase non-receptor type 5 (Homo sapiens), P54829; 0.25% of 360,000 active; recombinant STEP, OMFP fluorogenic substrate;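 active means inhibition at 20 µM, scaled per plate between control wells, above about 37%, limit read from the data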
Target sequence (P54829 whole entry, looked up): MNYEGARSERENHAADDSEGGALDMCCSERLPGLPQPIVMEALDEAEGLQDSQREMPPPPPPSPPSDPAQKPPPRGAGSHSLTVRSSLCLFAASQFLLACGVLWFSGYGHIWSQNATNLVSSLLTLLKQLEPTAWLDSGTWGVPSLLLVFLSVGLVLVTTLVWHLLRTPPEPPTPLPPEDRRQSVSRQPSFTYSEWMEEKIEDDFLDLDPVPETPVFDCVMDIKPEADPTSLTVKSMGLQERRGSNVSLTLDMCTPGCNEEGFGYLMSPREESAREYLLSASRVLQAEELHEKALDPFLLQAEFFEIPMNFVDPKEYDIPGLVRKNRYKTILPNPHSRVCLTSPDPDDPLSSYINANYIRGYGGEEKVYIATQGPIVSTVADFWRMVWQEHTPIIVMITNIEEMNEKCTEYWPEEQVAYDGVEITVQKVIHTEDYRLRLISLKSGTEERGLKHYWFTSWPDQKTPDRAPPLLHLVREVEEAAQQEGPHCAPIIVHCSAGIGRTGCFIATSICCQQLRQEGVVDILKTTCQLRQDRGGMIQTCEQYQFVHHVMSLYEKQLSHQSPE
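medium = Bis-Tris buffer pH 6.0, 2.5 mM DTT, 0.005% Tween 20 | test system = STEP (striatal-enriched tyrosine phosphatase) enzyme, cell-free | measure = normalized % inhibition | compound dosing = 20 µM, 1% DMSO | also added = 25 µM OMFP | schedule = reaction 20 min, ambient temperature | measured by = fluorescence read at 480 nm ex / 540 nm em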
Scp1 inh – Scp-1 phosphatase inhibitors, primary screen, biochemical, colorimetric, uHTS; Carboxy-terminal domain RNA polymerase II polypeptide A small phosphatase 1 (Homo …; Recombinant Scp1, phosphopeptide, malachite green phosphate absorbance; inhibition, % at 20 µM; 0.88% of 340,000 active; AID 493091, 2011;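 active means inhibition above about 50% at 20 µM, limit read from the data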
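System: SCP-1 catalytic domain; Reagent: Phospho 17-mer peptide substrate; Doses: one concentration, 20 µM, with 1.0% DMSO; Incubation: 45 min room-temperature reaction, 5 min colour, 30 min stabiliser; Signal: Phosphate-binding colour reagent, absorbance read at 630 nm.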
SUMO1 PPI mod – modulators of SUMO1 protein-protein interactions, primary screen, biochemical, uHTS; SUMO1 binding to a labelled peptide, TR-FRET, 1 h; 0.33% of 360,000 active; inhibition, % at 20 µM; Small ubiquitin-related modifier 1 (Homo sapiens), P63165; AID 602429, 2012; in the data active means inhibition above about 37%
GRK2 CP1 – GRK2 aptamer-displacing inhibitors, retest, confirmation, biochemical, cherry pick 1, bead flow cytometry; shares compounds with GRK2 aptamer HTS; bead-bound GRK2, FAM-aptamer displacement; aptamer displacement, % at 10 µM; 4% of 2,000 active;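 active means aptamer displacement above 40%, near three times the noise of non-fluorescent compounds, on plates passing quality checks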;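 further: negative values mostly reflect intrinsic compound fluorescence rather than true enhancement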
FAM quench CP1 – aptamer fluorescence quenching in GRK2 counter-screen; 2,000 tested, under 10 active; Carboxyfluorescein RNA aptamer on beads, flow cytometry quenching; hits give low values; AID 504580; shares compounds with GRK2 aptamer HTS; fluorescence response (% of DMSO), % at 10 µM;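 active means compounds that quench the bead-bound fluorescent RNA probe, cutting fluorescence to under half of the solvent control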;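 further: counterscreen run without GRK2 so only probe quenching by compound is measured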
A number is an active result. Most compounds without a hit are left out; they make up all but 2.1% or so of the library.

Cc1[nH]c2ccccc2c1NC(=O)CN1CCN(c2cccc(C(F)(F)F)c2)CC1 was read as LMPTP block inactive, DNMT1 inh inactive, GRK2 aptamer HTS 74, STEP inh inactive, Scp1 inh inactive, SUMO1 PPI mod inactive, GRK2 CP1 inactive and FAM quench CP1 inactive.
For Cc1ccc(C2=NN(CCC#N)C(=O)CO2)cc1 the results were LMPTP block inactive, DNMT1 inh inactive, GRK2 aptamer HTS inactive, STEP inh inactive, Scp1 inh inactive and SUMO1 PPI mod inactive.
CCOc1cc(/C=C2\SC(N)=NC2=O)ccc1O was read as LMPTP block inactive, DNMT1 inh inactive, GRK2 aptamer HTS inactive, STEP inh inactive, Scp1 inh inactive and SUMO1 PPI mod inactive.
For CCCCNC(=O)CNC(=O)c1nn(-c2ccc(OC)cc2)c(=O)c2ccccc12 the results were LMPTP block inactive, DNMT1 inh inactive, GRK2 aptamer HTS inactive, STEP inh inactive, Scp1 inh inactive, SUMO1 PPI mod inactive, GRK2 CP1 inactive and FAM quench CP1 inactive.
`O=C(c1ccc2c(c1)C(=O)N(CCCO)C2=O)c1ccc2c(c1)C(=O)N(CCCO)C2=O` gave LMPTP block inactive, DNMT1 inh inactive, GRK2 aptamer HTS inactive, STEP inh inactive, Scp1 inh inactive and SUMO1 PPI mod inactive.
For C=CCc1cccc(C=Nc2cc(Br)ccc2O)c1O the results were LMPTP block inactive, DNMT1 inh inactive, GRK2 aptamer HTS inactive, STEP inh inactive, Scp1 inh inactive and SUMO1 PPI mod inactive.
`Cc1cc(C)c(S(=O)(=O)c2c(C)cccc2C)c(Cl)n1` gave LMPTP block inactive, DNMT1 inh inactive, GRK2 aptamer HTS 81, STEP inh inactive, Scp1 inh inactive, SUMO1 PPI mod inactive, GRK2 CP1 inactive and FAM quench CP1 inactive.
For Cc1c(NC(=O)c2ccco2)cccc1-c1nc2cccnc2s1 the results were LMPTP block inactive, DNMT1 inh inactive, GRK2 aptamer HTS 46.0, STEP inh inactive, Scp1 inh inactive, SUMO1 PPI mod inactive, GRK2 CP1 inactive and FAM quench CP1 inactive.
For CC(=O)Nc1ccc(CN(C)c2c(C)nc3ccc(C(=O)Nc4ccc(Cl)c(Cl)c4)cn23)cc1 the results were LMPTP block inactive, DNMT1 inh inactive, STEP inh inactive and SUMO1 PPI mod inactive.
`COC(=O)c1ccccc1Nc1ccccc1` gave LMPTP block inactive, DNMT1 inh inactive, GRK2 aptamer HTS 54, STEP inh inactive, Scp1 inh inactive, SUMO1 PPI mod inactive, GRK2 CP1 inactive and FAM quench CP1 inactive.
Screening O=C(Nc1ccccc1N1CCCCC1)c1ccco1 returned LMPTP block inactive, DNMT1 inh inactive, GRK2 aptamer HTS 49.0, STEP inh inactive, Scp1 inh inactive, SUMO1 PPI mod inactive, GRK2 CP1 inactive and FAM quench CP1 inactive.
For O=C(Cc1cccnc1)N[C@@H]1CC[C@H](CCn2cc(Cc3ccccc3)nn2)O[C@@H]1CO the results were LMPTP block inactive and SUMO1 PPI mod inactive.
